MC4R ag barr = activates human MC4R beta-arrestin recruitment; P32245; U2OS MC4R beta-arrestin complementation, luminescence; percent of melanotan II response, DMSO zero; activation, % at 8.9 µM; actives 0.98% (n = 360,000); AID 540308;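 active = activation above a per-plate cutoff, the mean activation of sample wells on that plate plus 3 SD, cut at about 8% in these data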
Target sequence (P32245 whole entry, looked up): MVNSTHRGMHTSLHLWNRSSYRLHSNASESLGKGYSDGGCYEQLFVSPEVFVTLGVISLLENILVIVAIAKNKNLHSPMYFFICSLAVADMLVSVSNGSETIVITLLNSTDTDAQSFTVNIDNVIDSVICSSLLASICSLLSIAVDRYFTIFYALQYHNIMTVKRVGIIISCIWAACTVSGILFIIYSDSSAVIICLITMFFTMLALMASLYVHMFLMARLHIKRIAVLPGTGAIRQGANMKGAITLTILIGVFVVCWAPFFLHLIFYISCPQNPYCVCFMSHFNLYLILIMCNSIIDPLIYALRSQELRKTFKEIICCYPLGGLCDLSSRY
HTR5A ag ctr = HTR5A agonism, opioid heterodimer counter-screen | P47898 | HTR5A agonist assay, luminescence, cell-based | activation, % at 9.3 µM | actives 0.61% (n = 340,000) | AID 504692; in the data active = activation mostly above about 9.5%, no sharp cut-off; inactive = mostly below about 7.6%;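 also: 0% = cells with vehicle only and 100% = reference agonist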
Target sequence (P47898 whole entry, looked up): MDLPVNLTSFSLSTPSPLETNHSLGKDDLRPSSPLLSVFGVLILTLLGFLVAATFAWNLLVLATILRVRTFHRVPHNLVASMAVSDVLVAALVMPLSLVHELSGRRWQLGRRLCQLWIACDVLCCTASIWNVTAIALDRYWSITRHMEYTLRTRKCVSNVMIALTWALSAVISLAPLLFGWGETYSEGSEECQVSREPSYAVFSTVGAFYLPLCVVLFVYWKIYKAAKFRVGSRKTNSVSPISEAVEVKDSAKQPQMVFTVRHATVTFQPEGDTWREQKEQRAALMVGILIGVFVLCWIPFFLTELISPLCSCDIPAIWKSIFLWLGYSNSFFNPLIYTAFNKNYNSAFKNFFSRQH
OPRM1-OPRD1 inv = inverse agonist of human OPRM1-OPRD1 heterodimerization; AID 504357; cell-based MOR-DOR heterodimer luminescence, inverse agonism; actives 0.21% (n = 340,000); inhibition, % at 9.3 µM; in the data active = inhibition above about 22%, passing the limit was not always enough;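 also: 0% = cells with DMSO and 100% = wells without cells with DMSO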
MC4R antag cAMP = antagonists of human melanocortin 4 receptor (MC4R) | P32245 | MC4R-expressing cells, MTII-stimulated cAMP, LANCE TR-FRET | inhibition, % at 6.5 µM | actives 0.48% (n = 360,000) | AID 540295;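 active = inhibition above its plate's cutoff, the mean of tested wells on that plate plus 3 SD, cut at about 29% in these data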;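 also: 0% = Melanotan II alone and 100% = Melanotan II plus saturating MCL0020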
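Test system: U2OS cells stably expressing human melanocortin 4 receptor (MC4R); also added: Melanotan II challenge; compound: 6.5 µM single dose; timing: 30-min compound preincubation, 1-h Melanotan II challenge, 1-h detection, room temperature; signal: Eu-cAMP/anti-cAMP TR-FRET, emission 671 nm; repeats: one well per compound, no replicates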
MOR-DOR ag = OPRM1-OPRD1 heterodimerization agonism | activation, % at 9.3 µM | AID 504326 | actives 0.3% (n = 340,000) | cells, luminescence | P35372+P41143; in the data active = activation above about 18%;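 also: 0% = vehicle-treated cells and 100% = reference agonist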
HTR5A inv ctr = counter-screen for OPRM1-OPRD1 inverse agonists: human HTR5A inverse agonism; inhibition, % at 9.3 µM; HTR5A cell line, luminescence; actives 0.083% (n = 340,000); P47898; in the data active = inhibition mostly above about 23%, no sharp cut-off; inactive = mostly below about 18%;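 also: 0% = cells with DMSO and 100% = no-cell wells with DMSO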
* = called active by the depositor; / = no result given; ! = a repeat was not active. The list is not random: actives were taken first. Their share in the collection is about 2.4%.

SMILES	MC4R ag barr	HTR5A ag ctr	OPRM1-OPRD1 inv	MC4R antag cAMP	MOR-DOR ag	HTR5A inv ctr
CCOc1ccccc1NC(=O)c1nc(-c2ccccc2)oc1C	-1.9	-0.7	0.9	3.9	-0.2	2.1
COC(=O)c1cc(NC(=O)c2ccc(-c3ccccc3)cc2)ccc1Cl	9.3*	5.1	-28.1	1.7	5.3	-12.8
COc1ccc(-n2c(CCC(=O)O)ccc2-c2ccc(F)cc2)c(OC)c1	-0.4	-0.2	18.3	-6.8	-4.1	0.8
Cc1ccc(C)c(C(O)c2ncc(-c3ccccc3F)[nH]2)c1 (stereo not drawn)	-2.5	/	/	-2.6	/	/
Fc1ccccc1OCC1CCCN(Cc2nc(CC3CC3)no2)C1 (stereo not drawn)	-3.0	-0.3	-12.5	16.4	2.4	0.8
CSCC[C@H](NC(=O)[C@@H]1CSC2c3ccccc3C(=O)N21)C(=O)NC1CCCC1 (stereo partly drawn)	-2.5	-2.0	9.9	6.4	-2.0	-9.7
Cc1ccc(S(=O)(=O)N2CCN(C(C(=O)Nc3ccc(F)cc3)c3ccccc3)CC2)cc1 (stereo not drawn)	0.4	1.2	5.8	-1.8	-1.1	-3.2
O=C(NCc1ccccc1Cl)c1ccc[nH]1	2.5	12.7*	6.5	12.7	-1.3	0.6
CCCNC(=O)C1CCC(CNS(=O)(=O)c2ccc3c(c2)CC(C)N3C(C)=O)CC1 (stereo not drawn)	-2.8	-1.7	18.5	-1.2	-3.5	12.9
C=CCOC(=O)/C=C/C(=O)NC(N)=O	3.2	-0.2	5.9	7.5	-1.1	0.6
COc1ccc(/C=C/C(=O)OCC(=O)c2ccc3c(c2)NC(=O)CO3)cc1	13.0*	5.5	1.4	8.6	-0.3	-27.9
CC1CCN(Cc2c(C(=O)N/N=C/c3ccc(C(F)(F)F)cc3)nnn2-c2nonc2N)CC1	24.2*	3.8	-7.6	-8.3	1.4	-9.1
CCCNC(=O)Cn1c(-c2ccc(F)cc2)cc(C(=O)OCC)c1C	8.3*	-2.2	-12.1	0.1	1.7	-25.3
COc1c(Cl)cc(Cl)cc1/C=N/NC(=O)c1nnn(-c2nonc2N)c1CN1CCC(C)CC1	-2.0	11.0*	-12.5	3.8	2.3	-19.0
Cc1ccc(OCC(=O)NN=C2c3ccccc3-c3ccccc32)cc1	8.6*	3.7	6.4	-4.2	-1.2	-0.1
CN(C)c1cc(N/N=C\c2ccccc2)nc(N(C)C)n1	8.5*	-3.0	-42.2	13.4	8.4	-31.6
COc1ccc(OC)c(NC(=O)COC(=O)CN(C)S(=O)(=O)c2ccc(C)cc2)c1	-1.2	1.4	16.8	22.1	-3.2	-10.3
CC1CCN(Cc2c(C(=O)N/N=C/c3cccc(C(F)(F)F)c3)nnn2-c2nonc2N)CC1	5.3	7.6	-27.5	12.1	5.2	-20.4
COc1ccc(C(C(=O)NC2CCCCC2)N(C(=O)CCl)c2ccc(OC)cc2)cc1 (stereo not drawn)	0.6	49.6*	-348.9	7.0	65.1*	-111.8
Cc1c(Cl)cccc1NC(=S)N1CCN(C(=O)C2CCCO2)CC1 (stereo not drawn)	-1.4	-3.3	3.4	4.3	-0.6	11.3
O=C(CN1C(=O)NC2(CCCC2)C1=O)NCCc1ccccc1	0.3	6.6	10.0	1.4	-2.7	13.3
O=C(NNc1nc2ccccc2s1)Nc1ccc(F)cc1	1.6	-3.2	4.0	-8.5	-0.8	-3.1
CC1=Nc2ccc(C)cc2/C1=C/c1c(N)n2oc(C)cc2nc1=O	9.2*!	-4.0	-4.0	12.4	0.8	-4.7
CCC(=O)Nc1ccc(C(=O)CSc2nc3ccccc3[nH]2)cc1	0.3	4.2	9.4	1.1	-2.0	-23.6
CN(C)CCCN(C(=O)c1ccc(S(=O)(=O)N(C)C)cc1)c1nc2cc3c(cc2s1)OCO3	-1.8	1.8	17.5	-2.7	-3.4	-4.6
SMILES	MC4R ag barr	HTR5A ag ctr	OPRM1-OPRD1 inv	MC4R antag cAMP	MOR-DOR ag	HTR5A inv ctr
CCOC(=O)C(Cc1ccccc1)NC(C)=O (stereo not drawn)	-0.5	12.2*	9.8	-2.5	-1.8	-23.9
O=C(COC(=O)c1cc(C(F)(F)F)cc(C(F)(F)F)c1)NCc1ccc(Cl)cc1	8.7*	2.7	0.6	-0.8	-0.1	5.5
COC(=O)c1cc(S(=O)(=O)N2CCC(C)CC2)ccc1F	0.9	9.7*	2.6	5.0	-0.5	5.2
COc1cc(C(=O)O/N=C2\C=CC(=O)C=C2C)cc(OC)c1OC	4.6	2.2	-10.9	1.1	1.5	-6.3
O=C(CNS(=O)(=O)c1ccccc1)OCc1cccc([N+](=O)[O-])c1	-0.8	-1.5	-5.6	18.5	1.2	21.5
Cc1ccc(SCCC(=O)Nc2ccccc2C(=O)NC2CCCCC2)cc1	9.4*	4.3	2.0	-1.0	-0.3	-11.4
CCOc1ccc(-c2nnn(CC(=O)NCc3ccc4c(c3)OCO4)n2)cc1	9.3*	-4.7	11.9	-2.3	-2.1	13.0
COc1ccccc1CN=C1NC(=O)C(CC(=O)Nc2ccc(C(C)=O)cc2)S1 (stereo not drawn)	0.2	13.2*	-2.2	-5.6	0.4	8.0
Cc1cc(C)c(C)c(S(=O)(=O)N2CCN(C(=O)CNC(=O)c3ccco3)CC2)c1C	-1.6	13.7*	-4.0	2.7	1.0	0.1
CCOc1ccc2nc(NC(=O)C34CC5CC(CC(NC(C)=O)(C5)C3)C4)sc2c1	-2.6	3.1	-11.3	7.4	2.1	-1.6
Cc1ccc(-c2nc3ccccc3s2)cc1NC(=O)c1ccc2c(c1)OCO2	-1.5	-1.1	5.1	38.0*	-0.9	-7.2
Cn1c(-c2ccccc2)c(C(=O)CCl)c2ccccc21	12.5*	44.5*	-232.8	3.1	42.2*	-123.1
CCOc1ccc(-c2nnc(-c3ccccc3)o2)cc1	1.8	3.7	-6.4	11.8	1.1	7.7
COc1ccc(N2CCN(C(=O)c3ccc(CNS(=O)(=O)c4cc(C)ccc4C)cc3)CC2)cc1	-3.9	2.4	14.5	6.2	-4.4	14.3
COc1cc2[nH]c3c(=O)n4c(nc3c2cc1OC)SCCC4	-1.8	9.9*	1.0	-28.6	-0.2	-25.4
COc1ccccc1NC(=O)Nc1nnc(C(C)c2ccccc2)s1 (stereo not drawn)	4.1	11.5*	-19.2	5.5	4.1	-42.4
CC[C@]12c3[nH]c4cc(-c5ccco5)ccc4c3CCN1C(=O)[C@@H](CC(=O)NCc1cccc(C(F)(F)F)c1)C[C@@H]2C(=O)N1CCN(C(=O)c2ccco2)CC1	0.5	3.5*	-0.8	16.5	0.2	-12.1
COc1cc(C2C(C#N)=C(N)N(N(C)C)C3=C2C(=O)CCC3)cc(OC)c1OC (stereo not drawn)	1.7	2.3	10.4	24.7	-2.0	-8.4
CCOC(=O)C1=C(C)N2C(=C(C#N)[C@@H]1c1ccc(C(=O)OC)cc1)SC[C@@]2(O)C(C)(C)C	0.5	0.8	5.9	32.9*	-1.1	-17.4
CCOc1cc(C(=O)N/N=C/c2cn(-c3ccccc3)nc2-c2cc3ccccc3o2)cc(OCC)c1OCC	2.4	-3.3	-1.9	-3.7	0.4	-14.2
Cc1cccc(Cn2nc(C(C)(C)C)cc2C(=O)Nc2ccc(F)cc2)c1	8.5*	/	/	4.6	/	/
CC1CCCCN1C(=O)Cn1c(=O)oc2cc(S(=O)(=O)N3CCCC3)ccc21 (stereo not drawn)	-1.4	2.5	4.0	-3.6	-0.8	-6.9
